Data: ChEMBL document CHEMBL3351276, “Structural basis for rational design of inhibitors targeting Trypanosoma cruzi sterol 14α-demethylase: two regions of the enzyme molecule potentiate its inhibition” (J Med Chem, 2014)

Legend:
Trypanosoma cruzi [1] = experiment: Antitrypanosomal activity against Trypanosoma cruzi Tulahuen trypomastigotes expressing green florescent protein infected in cardiomyocytes assessed as inhibition of parasite growth at 10 nM after 72 hrs by fluorescence microscopy; assay type: functional
[2] = molecular target: Sterol 14-alpha demethylase (Trypanosoma cruzi (strain CL Brener)) (UniProt Q7Z1V1); experiment: Binding affinity to Trypanosoma cruzi CYP51 by spectral ligand binding assay
Sequence of Sterol 14-alpha demethylase (Trypanosoma cruzi (strain CL Brener)) (Q7Z1V1 whole entry, looked up): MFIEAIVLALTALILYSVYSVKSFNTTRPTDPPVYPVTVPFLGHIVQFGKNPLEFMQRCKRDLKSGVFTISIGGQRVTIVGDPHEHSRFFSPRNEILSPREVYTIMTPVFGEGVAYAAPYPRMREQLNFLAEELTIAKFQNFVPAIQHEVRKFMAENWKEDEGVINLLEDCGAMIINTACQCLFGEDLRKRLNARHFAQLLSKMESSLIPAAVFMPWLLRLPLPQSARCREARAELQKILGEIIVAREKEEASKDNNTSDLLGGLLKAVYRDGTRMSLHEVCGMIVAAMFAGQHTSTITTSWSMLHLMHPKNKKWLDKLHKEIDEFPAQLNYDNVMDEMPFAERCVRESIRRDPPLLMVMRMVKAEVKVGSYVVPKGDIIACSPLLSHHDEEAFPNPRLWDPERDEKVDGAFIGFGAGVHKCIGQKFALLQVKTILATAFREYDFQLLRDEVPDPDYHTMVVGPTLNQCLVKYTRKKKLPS
How it was run: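 Full-length Tulahuen T. cruzi CYP51 at ~1 μM in 20 mM K-phosphate pH 7.4, 200 mM NaCl, 0.1 mM EDTA, 25 °C, 5 cm path. Ligand is titrated 0.2–2.0 μM in 0.2 μM steps, with DMSO matched in the reference cuvette. The Soret red-shift difference spectra (peak-to-trough ΔA) are fit to a quadratic tight-binding equation, giving Ks and ΔAmax/Ks.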

[3] = molecular target: Sterol 14-alpha demethylase (Trypanosoma cruzi (strain CL Brener)) (UniProt Q7Z1V1); experiment: Inhibition of Trypanosoma cruzi CYP51 assessed as substrate conversion level using [3H]eburicol substrate at inhibitor/enzyme molar ratio of 2 after 1 hr by HPLC method; parameters: scale not given: the % may be the effect or the level left
How it was run: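 Reconstituted full-length CYP51 (1 μM) with 2 μM CPR, 100 μM dilauroylphosphatidylcholine, and an isocitrate dehydrogenase/isocitrate system in 20 mM MOPS pH 7.4, 50 mM KCl, 5 mM MgCl₂, 10% glycerol. [³H]eburicol is final 50 μM; enzyme/substrate/inhibitor ratio is 1:50:2. After 5 min preincubation at 37 °C, 100 μM NADPH starts the 1 h reaction. Sterols are ethyl acetate-extracted and resolved by reverse-phase HPLC with radiodetection.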

Trypanosoma cruzi [4] = experiment: Antitrypanosomal activity against Trypanosoma cruzi Tulahuen trypomastigotes expressing green florescent protein infected in cardiomyocytes assessed as inhibition of parasite growth after 72 hrs by fluorescence microscopy; assay type: functional, organism-based
How it was run: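 GFP-expressing T. cruzi Tulahuen 20A-clone trypomastigotes infect cardiomyocyte monolayers at 10 parasites per cell in DMEM + 10% FBS; unbound parasites are washed off. At 24 h, inhibitors (1–25 nM, in DMSO/phenol-red-free DMEM) are added and cultured 48 h, in triplicate. At 72 h, infection is read as fluorescence (RFU), or cells are fixed in paraformaldehyde and stained with DAPI/phalloidin for microscopy. Posaconazole is the control.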

Structure (SMILES)	Ks [2] [µM]	Activity [3] [%]	inhibition at 0.01 µM (Trypanosoma cruzi [1]) [%]	EC50 (Trypanosoma cruzi [4]) [nM]
O=C(Nc1ccc(N2CCN(c3ccc(Cl)c(Cl)c3)CC2)cc1)O[C@H](Cn1ccnc1)c1ccc(Cl)cc1Cl	–	3.8	73.5	1.3
O=C(O[C@@H](Cn1ccnc1)c1ccccc1)c1ccc(-c2ccccc2)cc1	0.087	79.5	29.5	15
O=C(Nc1ccc(N2CCN(c3ccc(Cl)c(Cl)c3)CC2)cc1)O[C@@H](Cn1ccnc1)c1ccc(Cl)cc1Cl	–	0.8	83	1.2
CC(C)c1ccc(NC(=O)O[C@@H](Cn2ccnc2)c2ccc(Cl)cc2)cc1	–	90	30.5	22
CC(C)c1ccc(NC(=O)O[C@H](Cn2ccnc2)c2ccc(Cl)cc2)cc1	–	1.9	74.5	1
CC[C@@H]([C@H](C)O)n1ncn(-c2ccc(N3CCN(c4ccc(OC[C@@H]5CO[C@@](Cn6cncn6)(c6ccc(F)cc6F)C5)cc4)CC3)cc2)c1=O [POSACONAZOLE]	–	–	64	5
O=C(Nc1ccc(Sc2ccc([N+](=O)[O-])cc2)cc1)O[C@@H](Cn1ccnc1)c1ccc(Cl)cc1	0.715	52.5	62.5	2.5

Now from value to compound, other results behind:

Ks [2] [µM]	Activity [3] [%]	Structure (SMILES)	inhibition at 0.01 µM (Trypanosoma cruzi [1]) [%]	EC50 (Trypanosoma cruzi [4]) [nM]
0.046	0.7	O=C(O[C@H](Cn1ccnc1)c1ccccc1)c1ccc(-c2ccccc2)cc1	76.3	1.2
0.087	89.2	O=C(NCCCn1ccnc1)O[C@@H](Cn1ccnc1)c1ccc(F)cc1	–	–
0.162	12.5	O=C(Nc1ccc(Sc2ccc([N+](=O)[O-])cc2)cc1)O[C@H](Cn1ccnc1)c1ccc(Cl)cc1	70	1.5
0.6	93.9	O=C(NCCCn1ccnc1)O[C@H](Cn1ccnc1)c1ccc(F)cc1	–	–
0.083	86.5	CC(C)c1ccc(NC(=O)O[C@@H](Cn2ccnc2)c2ccc(F)cc2)cc1	32.1	20
0.032	8.5	CC(C)c1ccc(NC(=O)O[C@H](Cn2ccnc2)c2ccc(F)cc2)cc1	69.3	5.5
